MrgX1 PAM – human MrgX1 positive allosteric modulation, primary screen; Q96LB2; MrgX1-HEK293, Fluo-4 calcium flux, FDSS; active compounds read high; B-score at 10 µM; 310,000 compounds, 0.63% hits; AID 588675;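 active means plate-corrected calcium response at least 3 library SD above typical, normal starting fluorescence, not activating the receptor alone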;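 further: compound read alongside a low EC10 to EC30 dose of BAM8-22 agonist; peak minus trough fluorescence over baseline measured at the second addition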
Target sequence (Q96LB2 whole entry, looked up): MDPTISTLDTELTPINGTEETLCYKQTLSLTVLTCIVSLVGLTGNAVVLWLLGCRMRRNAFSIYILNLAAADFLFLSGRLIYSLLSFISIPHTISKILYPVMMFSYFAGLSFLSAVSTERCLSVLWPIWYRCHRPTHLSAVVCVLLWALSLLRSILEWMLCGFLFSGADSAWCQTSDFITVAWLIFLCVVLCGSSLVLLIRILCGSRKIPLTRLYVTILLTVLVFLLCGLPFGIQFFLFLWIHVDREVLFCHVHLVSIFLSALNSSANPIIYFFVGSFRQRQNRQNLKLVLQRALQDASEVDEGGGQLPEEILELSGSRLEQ
MrgX1 antagonist – blocks BAM8-22 activation of human MrgX1 receptor; Q96LB2; MRGX1-HEK293 calcium flux, Fluo-4, BAM8-22 antagonism; active compounds read low; B-score at 10 µM; 310,000 compounds, 1.3% hits; AID 588676;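 active means calcium-response B-score plate-corrected more than 3 library SD below zero, starting fluorescence within 5 deviations, no agonist response on first addition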;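 further: peak minus trough fluorescence over baseline after final BAM8-22 challenge near maximal dose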
RGS4 act – potentiators or activators of RGS4; HEK293 M3R/inducible RGS4, carbachol calcium flux Fluo4; active compounds read low; B-score at 10 µM; 310,000 compounds, 0.92% hits; AID 463111;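 active means B-score of the integrated calcium signal more than 4 SD below the library mean, with starting fluorescence not abnormally high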;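 further: negative B-score means reduced calcium response which marks RGS4 activation or potentiation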
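Detection: kinetic calcium fluorescence imaging with Fluo4-AM dye, 2 µM / Material: HEK293 cells with stable M3R and inducible RGS4 / Schedule: recording 10 s baseline at 1 Hz, 100 s post-agonist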
MrgX1 agonist – activates human MrgX1 receptor signaling; B-score at 10 µM; 310,000 compounds, 0.44% hits; MrgX1-HEK293 cells, Fluo-4 calcium fluorescence, agonist mode; active compounds read high;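 active means calcium response B-score plate-corrected fluorescence ratio at least 3 library SD, with starting fluorescence B-score inside 5 SD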
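Material – MrgX1-expressing HEK293 cells · Input – 15,000 cells seeded per well · Dosing – compound as first of three additions · Times – overnight seeding, then 1 h dark dye loading · Measured by – kinetic Fluo-4 NW fluorescence of intracellular calcium · Read-out – B-scored fluorescence response ratio · Benchmarks – positive and negative control wells on each plate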
RGS4 inh – human RGS4 inhibition | P49798 | HEK293 M3R/RGS4 inducible, Fluo-4 calcium flux; active compounds read high; triggered by carbachol at its EC20 | B-score at 10 µM | 310,000 compounds, 0.45% hits | AID 463165;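 active means B-score, a plate-corrected calcium signal, over three deviations above library mean, with baseline fluorescence within five deviations of library mean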;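 further: RGS4 expression induced by doxycycline in cells with stable M3 receptor; B-score is computed from the integrated fluorescence ratio over baseline after carbachol; higher B-score means a larger calcium signal and so more RGS4 inhibition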
Target sequence (P49798 whole entry, looked up): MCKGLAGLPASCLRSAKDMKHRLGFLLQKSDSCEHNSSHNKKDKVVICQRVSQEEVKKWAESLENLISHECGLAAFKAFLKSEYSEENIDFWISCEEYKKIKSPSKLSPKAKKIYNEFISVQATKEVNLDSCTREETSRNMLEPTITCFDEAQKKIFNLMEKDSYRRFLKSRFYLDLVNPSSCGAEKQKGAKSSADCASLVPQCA
MrgX1 allo conf – reconfirmed allosteric activator of human MrgX1 receptor; shares compounds with MrgX1 PAM; 1,200 compounds, 13% hits; activation (ratio percentage), % at 10 µM; MrgX1-HEK293, Fluo-4 calcium fluorescence, FDSS;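 active means ratio at least 3 SD above the weak peptide control, stable starting fluorescence, no direct agonism earlier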;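 further: compound followed by low BAM8-22 agonist challenge near EC20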
HEK293 Ca flux – counter-screen for MrgX1 antagonists: effect in parental HEK293 cells; 4,000 compounds, 2% hits; fluorescence ratio F(max-min)/F0 at 10 µM; Fluo-4 calcium fluorescence, FDSS; AID 624111; shares compounds with MrgX1 antagonist;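 active means duplicate-averaged calcium fluorescence ratio at least three times the standard deviation of buffer wells, a nonspecific response in parental cells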
HEK293 Ca counter – counter-screen for MrgX1 allosteric activators: effect in parental HEK293 cells | AID 624114 | 4,000 compounds, 0.4% hits | shares compounds with MrgX1 antagonist | parental HEK293 calcium flux, Fluo-4 fluorescence ratio; active compounds read high | fluorescence ratio F(max-min)/F0 at 10 µM;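 active means calcium fluorescence ratio, averaged over duplicates, at least 3 SD of the buffer-well ratio, meaning a nonspecific response in receptor-free cells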;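 further: untransfected parental HEK293 lacking MrgX1 used as counterscreen for MrgX1 allosteric activators; fluorescence change taken during the second addition on a kinetic imager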
HEK293 Ca cntr2 – activity in parental HEK293 cells lacking MrgX1 receptor | Fluo-4 calcium fluorescence (FDSS); active compounds read high | AID 624115 | fluorescence ratio F(max-min)/F0 at 10 µM | shares compounds with MrgX1 antagonist | 4,000 compounds, 8.7% hits;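 active means calcium fluorescence ratio at least three times the spread of buffer wells, meaning a non-specific response in parental cells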
Active calls of the source: *; i = inactive; / = not tested or not shown. In the library only some 3.5% were active in any assay of this set; here they are far more common.

SMILES	MrgX1 PAM	MrgX1 antagonist	RGS4 act	MrgX1 agonist	RGS4 inh	MrgX1 allo conf	HEK293 Ca flux	HEK293 Ca counter	HEK293 Ca cntr2
Cc1ccc(S(=O)(=O)N2CCCC2C(=O)OCC(=O)Nc2ccc3c(c2)OCO3)cc1 (centres undefined)	16.8*	i	i	i	i	i	i	i	i
CCCCn1c(SCC(=O)Nc2cc(C)on2)nnc1-c1cccs1	6.76*	i	i	i	i	i	i	i	i
Cn1c(CCn2ccccc2=O)nc2cc(NC(=O)COc3ccccc3)ccc21	i	i	i	i	i	/	/	/	/
Cc1ccc(-c2ccc(C(=O)NCCCNC(=O)c3cnccn3)o2)cc1Cl	18.3*	i	i	i	i	13.5%*	i	i	i
O=C(Nc1ccc(Cl)cc1)N1CCCN(c2ccc(C(F)(F)F)cc2[N+](=O)[O-])CC1	i	i	i	i	i	/	/	/	/
CCOc1ccc(NC(=O)CCN2CCN(S(=O)(=O)c3ccc(F)cc3)CC2)cc1	i	i	i	i	i	/	/	/	/
N#Cc1cnc(NCc2ccc(Cl)cc2Cl)nc1	i	i	i	i	i	/	/	/	/
Cc1c(NC(=O)c2cc(-n3cnnc3)ccc2Cl)cccc1-c1nc2ccccc2s1	i	i	i	i	i	/	/	/	/
O=C(CC1SCCNC1=O)Nc1ccc(F)c(Cl)c1 (centres undefined)	9.91*	i	i	i	i	i	i	i	i
CCOc1cc(C)c(Cl)cc1S(=O)(=O)N(CC)CC	7.53*	i	i	i	i	i	i	i	i
COc1ccc(Cc2nnc(NC(=O)c3ccccc3F)s2)cc1OC	i	i	i	i	i	/	/	/	/
Cc1cc(N/N=C/c2ccccc2)nc(NCc2ccccc2)n1	i	i	i	i	i	/	/	/	/
Cc1ccc(CC(=O)Nc2ccccc2-c2ccccc2)cc1C	21.2*	i	i	i	i	i	i	i	i
O=C(Nc1cccc(S(=O)(=O)c2cccc(NC(=O)C3CC3)c2)c1)C1CC1	i	i	i	i	i	/	/	/	/
COc1cc(C(=O)NCCOc2ccccc2)c(Br)c(OC)c1OC	i	i	i	i	i	/	/	/	/
Cc1cc(C)cc(N(CC(=O)NCC2CCCO2)C(=O)CCC(=O)Nc2nccs2)c1 (centres undefined)	i	i	i	i	i	/	/	/	/
CSc1nnc(-c2ccccc2N=Cc2c(C)[nH]n(-c3ccc4ccccc4c3)c2=O)c(=O)[nH]1	11.6*	i	i	i	i	i	i	i	i
Fc1cccc(-c2cc3nc4c(c(N5CCC6(CC5)OCCO6)n3n2)CCCC4)c1	7.6*	i	i	i	i	i	i	i	i
COc1cc(SC)ccc1C(=O)OCC(=O)N1CCCC1	11.3*	i	i	i	i	i	i	i	i
O=C(NCCCN1CCOCC1)c1ccc(CSc2ccc(Cl)cc2)cc1	9.06*	i	i	i	i	i	i	i	i
Cc1c(C)c2c(OCC(=O)O)cc3c(c2oc1=O)CCC(C)(C)O3	i	i	i	i	i	/	/	/	/
Nc1c(C(=O)N2CCCCCC2)oc2ccccc12	10*	i	i	i	i	i	i	i	i
COc1ccc(OCC(=O)NNC(=S)NC(=O)C2CC2)cc1	i	i	i	i	i	/	/	/	/
CC(O)(C#CCN1CCOCC1)c1ccccc1 (centres undefined)	/	/	i	/	i	/	/	/	/
Cc1ccc(NC(=O)c2ccc(Cl)c(S(=O)(=O)N3CCCC3)c2)nc1	i	i	i	i	i	/	/	/	/
SMILES	MrgX1 PAM	MrgX1 antagonist	RGS4 act	MrgX1 agonist	RGS4 inh	MrgX1 allo conf	HEK293 Ca flux	HEK293 Ca counter	HEK293 Ca cntr2
CN1CCCN(C(=O)c2ccc(Br)cc2)CC1	i	i	i	i	i	/	/	/	/
O=C(NCc1ccccn1)c1ccc(COc2ccc(Cl)cc2)o1	7.31*	i	i	i	i	i	i	i	i
COc1cc(OC)c(C(=O)NCCCn2ccnc2)cc1OC	6.5*	i	i	i	i	i	i	i	i
Cc1cc(NC(=O)c2ccc(N3C(=O)C4C5C=CC(C5)C4C3=O)cc2)no1 (centres undefined)	i	i	i	i	i	/	/	/	/
COc1ccc(NS(=O)(=O)c2cccc(C(=O)NNC(=O)c3ccccc3OC)c2)cc1	i	i	i	i	i	/	/	/	/
O=C(NCCNC(=O)c1cc(Cl)ccc1Cl)c1ccccn1	9.33*	i	i	i	i	i	i	i	76.9*
COc1cccc(-c2nn(-c3ccccc3)cc2CO)c1	11.7*	i	i	i	i	i	i	i	i
COc1ccc(NS(=O)(=O)c2cc(-c3cnc(C4CC4)o3)ccc2C)cc1	i	i	i	i	i	/	/	/	/
CCOC(=O)Cc1csc(NC(=O)c2cc3ccccc3o2)n1	6.78*	i	i	i	i	i	i	i	i
C#CC[N+]1(CC#Cc2cccc(C)c2)CCCCC1	i	i	i	i	i	/	/	/	/
Cc1ccc(C2=NOC(=O)/C2=C\c2ccccc2)cc1	i	i	i	i	i	/	/	/	/
CCOc1ccc(-c2[nH]ncc2Oc2ccccc2OCC)c(O)c1	6.69*	i	i	i	i	i	i	i	i
Nc1nonc1-n1nnc(C(=O)N/N=C/c2cc(Cl)ccc2O)c1CN1CCCCCC1	i	i	i	i	i	/	/	/	/
O=C(Nc1cccc(S(=O)(=O)NC2=NCCC2)c1)c1ccccc1OC(F)F	i	i	i	i	i	/	/	/	/
